High-throughput results: PubChem, The Scripps Research Institute Molecular Screening Center
Shown are actives, neighbours in structure and some others; about 3.9% of the full set was active somewhere.
CHO parental Ca: ATP-evoked calcium signal inhibitors, parental CHO, primary screen, counter-screen for OX1R antagonist project, cell-based, fluorescence, Fluo-8 calcium dye. parental CHO-K1, ATP-induced calcium, Fluo-8 fluorescence. inhibition, % at 5.6 µM. 330,000 tested, 0.63% active;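 active = inhibition above that plate's mean sample inhibition plus 3 SD, cut at about 26% in these data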
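Material – parental CHO cells · Reagent – ATP stimulus · Compound – single nominal dose of 5.6 µM per compound · Detection – Fluo-8 fluorescence · Read-out basis – percent inhibition of calcium signal · Controls – ATP-challenged DMSO wells low, unchallenged DMSO wells high · Repeats – no replicates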
OX1R antag-1: antagonists of human orexin 1 receptor (OX1R); 330,000 tested, 1.8% active; inhibition, % at 6.6 µM; AID 485270, 2010; OX1R-expressing cells, FRET antagonist read-out; in the data active = inhibition mostly above about 38%, no sharp cut-off; inactive = mostly below about 40%
Target sequence (O43613 whole entry, looked up): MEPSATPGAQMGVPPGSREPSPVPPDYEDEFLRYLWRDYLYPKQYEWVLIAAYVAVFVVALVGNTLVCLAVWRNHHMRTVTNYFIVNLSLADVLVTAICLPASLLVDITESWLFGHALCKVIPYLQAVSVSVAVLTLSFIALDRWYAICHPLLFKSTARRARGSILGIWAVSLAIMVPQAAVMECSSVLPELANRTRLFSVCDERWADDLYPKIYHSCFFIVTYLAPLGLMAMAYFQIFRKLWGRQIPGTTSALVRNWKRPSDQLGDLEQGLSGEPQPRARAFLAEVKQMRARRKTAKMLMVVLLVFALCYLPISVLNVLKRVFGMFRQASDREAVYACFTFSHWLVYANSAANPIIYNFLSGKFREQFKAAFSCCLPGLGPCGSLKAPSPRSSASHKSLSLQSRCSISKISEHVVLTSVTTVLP
TAAR1 agonist: human TAAR1 agonists, primary screen, Fluo-8 calcium fluorescence, CHO RD-HGA16 cells | Trace amine-associated receptor 1 (Homo sapiens), Q96RJ0 | vehicle wells 0%, saturating PEA agonist 100% | activation, % at 3 µM | 360,000 tested, 0.99% active | AID 624467, 2012;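 active = activation above the mean activation of all test compounds in the run plus 3 SD, cut at about 38% in these data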
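System: CHO-derived RD-HGA16 cells with stable Gα16 and human TAAR1. Times: 17-24 h plating, Fluo-8 75 min 37 °C, 30 min RT. Measured by: calcium-sensitive Fluo-8 signal, excitation 470-495, emission 515-575 nm. Read-out basis: % activation relative to PEA EC100 response. Control set: DMSO and PEA EC100. Repeats: no replicates (n 1).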
TAAR1 antag: human TAAR1 antagonists, primary screen, Fluo-8 calcium fluorescence, CHO RD-HGA16 cells; Trace amine-associated receptor 1 (Homo sapiens), Q96RJ0; antagonist; inhibition, % at 3 µM; 360,000 tested, 1.5% active; AID 624466, 2012;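 active = inhibition above a per-plate cutoff, the mean inhibition of test compounds on that plate plus 3 SD, cut at about 49% in these data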
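System: CHO RD-HGA16 cells bearing hTAAR1. Reagent: EC80 β-phenethylamine stimulus. Schedule: seeding 17-24 h prior, 75-min 37 °C, 30-min RT dye loading. Signal: Fluo-8 intracellular calcium dye fluorescence, real-time kinetic reads. Read-out: % inhibition from peak post-agonist over basal fluorescence ratio. Benchmarks: vehicle wells and EC80 agonist wells. Replicates: n of 1.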
OX1R antag-2: OX1R (HCRTR1) antagonists, primary screen, fluorescence, CHO/OX1R cells, Fluo-8 calcium, orexin A; Orexin/Hypocretin receptor type 1 (Homo sapiens), O43613; Fluo-8 calcium fluorescence; inhibition, % at 5 µM; 330,000 tested, 0.43% active; AID 434989, 2010;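 active = inhibition above its plate's threshold, mean inhibition of all tested compounds on the plate plus 3 SD, cut at about 37% in these data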
OX1R HTRF conf: OX1R (HCRTR1) antagonists, confirmation, cell-based, HTRF; shares compounds with OX1R antag-1; OX1R-expressing cells, HTRF antagonist assay; inhibition, % at 6.6 µM; 1,800 tested, 49% active; AID 492964, 2010; in the data active = inhibition above about 55%;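 also: CHO cells expressing OX1R stimulated with orexin A at about EC80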
CHO-K1 HTRF cnt: signal inhibition in parental CHO-K1 cells, counter-screen for OX1R antagonist project, cell-based, HTRF; 1,800 tested, 48% active; HTRF counterscreen; shares compounds with OX1R antag-1; inhibition, % at 6.6 µM; in the data active = inhibition above about 17%
Numbers stand for hits; n = inactive; x = no result shown; + = active, no number.

SMILES	CHO parental Ca	OX1R antag-1	TAAR1 agonist	TAAR1 antag	OX1R antag-2	OX1R HTRF conf	CHO-K1 HTRF cnt
O=[N+]([O-])c1ccc(-[n+]2ccc3ccccc3c2)c([N+](=O)[O-])c1	n	78	n	n	n	n	60
CC1CN(C(=O)/C=C/c2ccc([N+](=O)[O-])s2)CC(C)O1 (stereo not given)	n	126	n	n	n	65	75
CC(=O)c1ccc(OCC(=O)OCC(=O)c2ccc(S(=O)(=O)N3CCCCC3)cc2)cc1	x	x	n	n	x	x	x
COc1cc2ccccc2cc1C(=O)Nc1ccccc1Cl	n	n	n	n	n	x	x
Cc1ccccc1-c1nc(CS(=O)CC(=O)NCCc2ccc(Cl)cc2)c(C)o1 (stereo not given)	n	n	n	n	n	x	x
COC(=O)c1ccc(/C=N/NC(=O)c2ccccc2Cl)cc1	n	n	n	n	n	x	x
COc1ccc(/C=N/NC(=O)c2ccc(NC(=O)c3cccc([N+](=O)[O-])c3)cc2)c(OC)c1	n	n	n	n	n	x	x
CC(NC(=O)C(NC(=O)OCc1ccccc1)C(C)O)C(=O)OCc1ccccc1 (stereo not given)	x	x	n	n	x	x	x
O=C1C(Cl)=C(NCc2cccnc2)C(=O)c2ccccc21	n	84	n	n	n	66	98
Cc1ccc([N+](=O)[O-])cc1NC(=O)CN(C)CCOc1ccccc1	n	n	n	n	n	x	x
O=C1c2ccccc2C2Cc3nnccc3CN12 (stereo not given)	x	x	n	n	x	x	x
CC(=O)NC1=C(Nc2ccc(N(C)C)cc2)C(=O)c2ccccc2C1=O	n	120	n	n	n	66	92
COc1ccc(O)c(/C=N/NC(=O)c2c(C)nnn2-c2nonc2N)c1	n	n	n	n	n	x	x
O=C(O)c1cccc(Nc2ccc3nonc3c2[N+](=O)[O-])c1	n	92	n	n	n	58	97
CCc1c(C(=O)N2CCCN(C)CC2)csc1C	n	n	n	n	n	x	x
COc1ccc(-c2ccc3c(c2)c(Sc2ccccc2)c(-c2ccccc2)n3C)cc1	x	x	n	n	x	x	x
COC(=O)c1nn(-c2ccc(OC)cc2)c(=O)c2c(N)sc(C)c12	n	83	n	n	n	n	43
Oc1ccccc1CNc1cccc2cccnc12	n	120.3	n	n	n	n	n
CC(=O)Oc1cccc(N2C(=O)c3cccc4c([N+](=O)[O-])ccc(c34)C2=O)c1	n	115	n	n	n	99	72
COCCCNC(=O)c1cc(-c2cccnc2)nc2ccccc12	n	n	n	n	n	x	x
CC(C)c1ccc(-n2cccc2/C=C2/C(=N)N3C=CSC3=NC2=O)cc1	n	n	n	n	n	x	x
COc1cc(-c2nc3cnccn3c2Nc2ccc(C)cc2)ccc1O	n	n	n	n	n	x	x
COc1ccc(S(=O)(=O)NC(=O)C2(C)CCN2C(=O)c2cccc(F)c2)cc1 (stereo not given)	x	x	n	n	x	x	x
COc1ccc(/C=C/C(=O)O/N=C(\N)c2ccccc2)cc1OC	n	81	n	n	n	n	n
O=C1CCCC2=C1C1(CCCC1)N=C(Nc1nc3cc(-c4ccccc4)ccc3o1)N2	x	x	n	n	x	x	x
SMILES	CHO parental Ca	OX1R antag-1	TAAR1 agonist	TAAR1 antag	OX1R antag-2	OX1R HTRF conf	CHO-K1 HTRF cnt
CC1(C)CC(NS(=O)(=O)c2ccc(F)cc2)CC(C)(C)N1	n	86	n	n	n	n	n
C#CCNC(=O)C[C@H]1C[C@@]2(C(=O)OC)C(=C[C@H](C(C)C)O[C@@H]2C2CC2)N(Cc2ccccc2)C1=O	x	x	n	n	x	x	x
CSCCC(NC(=O)c1ccco1)C(=O)N1CC=C(c2ccccc2)CC1 (stereo not given)	n	n	n	n	n	x	x
COc1ccc2oc(=O)c(C(=O)NCc3cccnc3)cc2c1	n	83	n	n	n	n	40
O=C(COC(=O)c1ccc([N+](=O)[O-])s1)NCc1ccccc1	n	124	n	n	n	n	18
Cc1nc(-c2ccc([N+](=O)[O-])cc2)sc1C(=O)O	n	155.9	n	n	n	n	75.8
CCCN(CC(=O)Nc1cc(Cl)ccc1Cl)C(=O)c1ccc2n[nH]nc2c1	n	n	n	n	n	x	x
CC(=O)N1CCc2cc(N=NC3=C(O)CCCC3=O)ccc21	n	152	n	n	n	74	82
c1ccc(C[n+]2cccc3c4ccccc4ccc32)cc1	n	77.5	n	n	n	n	47.5
CC1C(c2ccccc2)=Nn2c(=O)n(-c3ccccc3)c(=O)n21 (stereo not given)	x	x	n	n	x	x	x
Cc1cc(Br)c(NC(=O)CCNC(=O)OCc2ccccc2)cc1C	n	n	n	n	n	x	x
COCCNC(=O)[C@H]1N2C(=O)c3ccccc3C2SC1(C)C (stereo not given in full)	n	n	n	n	n	x	x
NS(=O)(=O)c1ccc(NCCCn2ccnc2)c([N+](=O)[O-])c1	n	80	n	n	n	n	50
O=[N+]([O-])c1ccc(/C=N/n2cn[nH]c2=S)cc1	n	109	n	n	n	60	74
CN(C)c1ccc(-c2nnc(-c3cccs3)o2)cc1	n	84	n	n	n	88	n
O=C(O)CNc1ncccc1[N+](=O)[O-]	n	+	n	n	n	n	46.3
O=C(Nc1ccc(F)cc1)C(c1ccccc1OC(F)(F)F)N1CCN(c2cccc(C(F)(F)F)n2)CC1 (stereo not given)	x	x	n	n	x	x	x
CC1CN(c2ccc([N+](=O)[O-])nc2)CC(C)O1 (stereo not given)	n	82	n	n	n	n	47
Cc1nn2c(nc1=O)SCC(c1ccccc1)=N2	n	145	n	n	n	n	62
O=C(CC1Nc2ccccc2NC1=O)NCC1COc2ccccc2O1 (stereo not given)	n	79	x	x	n	65	n
Nc1ncc(-c2ccc([N+](=O)[O-])cc2)cn1	n	105	n	n	n	n	41
Cc1nn2c3ccccc3nc2c2ccccc12	n	88	n	n	n	83	n
CCCCCCC(=O)N1C/C=C\C(c2ccc(OC)cc2)N(Cc2ccc(F)cc2)C(=O)[C@H]1Cc1ccccc1 (stereo not given in full)	n	n	n	n	n	x	x
